Measurements taken from ChEMBL document CHEMBL1137991, “Novel secoergoline derivatives inhibit both GABA and glutamate uptake in rat brain homogenates: synthesis, in vitro pharmacology, and modeling” (J Med Chem, 2004).

Experiments:
[1] = In vitro inhibition of [3H]DASP transport through rat cerebrocortical membranes; format: functional, cell membranes, Membrane
Method in brief: (§1)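 Rat cerebrocortical native plasma membrane vesicle fraction, final pellet in buffer A (145 mM NaCl, 5 mM KCl, 1 mM CaCl2, 1 mM MgCl2, 10 mM glucose, 0.1 mM aminooxyacetate, 2 mM NaHCO3, 20 mM HEPES, pH 7.5). Specific [3H]D-aspartate (24 Ci/mmol) transport measured at 30 °C. Duplicates in 2–6 experiments. IC50 given as mean ± SD.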

[2] = target: T1, GABA transporter (Rattus norvegicus, UniProt P31647+P23978+P31646+P48056); test: In vitro inhibitory activity against [3H]GABA transport in rat cerebrocortical membranes; format: cell membranes
Method in brief: (§2)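 Specific [3H]GABA (61 Ci/mmol) transport was measured at 30 °C in a native plasma membrane vesicle fraction from rat cerebral cortex. Vesicles were suspended in buffer A (Na+/K+/Ca2+/Mg2+ saline, 10 mM glucose, 0.1 mM aminooxyacetate, 20 mM HEPES, pH 7.5). Duplicates in 2–6 experiments. IC50 given as mean ± SD.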

[3] = In vitro inhibition of [3H]DASP transport through rat cerebrocortical membranes without TBOA; Control; format: functional, cell membranes, Membrane; method in brief: as §1
[4] = In vitro inhibition of [3H]DASP transport through rat cerebrocortical membranes with 100 uM TBOA; Phase 2; format: functional, cell membranes, Membrane
Method in brief: (§3)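 [3H]D-aspartate (24 Ci/mmol) transport into rat cerebrocortical plasma membrane vesicles in HEPES-buffered saline A, pH 7.5, at 30 °C, with 100 µM DL-TBOA present. An IC50 was taken for each phase of the dose–response curve. Duplicates in 2–6 experiments, mean ± SD.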

[5] = In vitro inhibition of [3H]DASP transport through rat cerebrocortical membranes with 100 uM TBOA; Phase 1; format: functional, cell membranes, Membrane; method in brief: as §3
[6] = target: T1, GABA transporter; test: In vitro inhibitory activity against [3H]GABA transport in rat cerebrocortical membranes in the absence of NNC-711; Control; format: cell membranes; method in brief: as §2
[7] = target: T1, GABA transporter; test: In vitro inhibitory activity against [3H]GABA transport in rat cerebrocortical membranes in the presence of NNC-711 (100 uM); Phase 2; format: cell membranes
Method in brief: (§4)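 [3H]GABA (61 Ci/mmol) uptake by rat cerebrocortical membrane vesicles in buffer A, pH 7.5, at 30 °C, with 100 µM NNC-711 present. An IC50 was derived for each phase of the dose–response curve. Duplicates in 2–6 experiments, mean ± SD.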

[8] = target: T1, GABA transporter; test: In vitro inhibitory activity against [3H]-GABA transport in rat cerebrocortical membranes in the presence of NNC-711 (100 uM); Phase 1; format: cell membranes; method in brief: as §4

Row | IC50 [1] [µM] | IC50 [2] | SMILES | other results
1 | 1100 | 1100 µM | COC(=O)/C=C(/c1ccccc1)C(C)N(C)CC(=O)OC (configuration not stated) | 
2 | > 1000 | >> 1000 uM | COC(=O)/C=C(\c1ccccc1)C(C)N(C)CC(=O)OC (configuration not stated) | 
3 | > 1000 | >> 1000 uM | CCOC(=O)[C@@H]1CN(C)C(C)[C@](O)(c2ccccc2)[C@H]1C(=O)OCC (some centres not stated) | 
4 | > 1000 | >> 1000 uM | CCOC(=O)C1=C(c2ccccc2)C(C)N(C)CC1C(=O)OCC (configuration not stated) | 
5 | > 1000 | >> 1000 uM | CCOC(=O)/C=C(\c1ccccc1)C(C)N(C)CC(=O)OCC (configuration not stated) | 
6 | 420 | 270 µM | CCOC(=O)/C=C(/c1ccccc1)C(C)N(C)CC(=O)OCC (configuration not stated) | 

Second part, the compound before the results:

Row | SMILES | IC50 [1] [µM] | IC50 [2] | other results
7 | CCOC(=O)C1C(=O)C=C(c2ccccc2)C(C)N1C (configuration not stated) | 660 | 680 µM | 
8 | CCOC(=O)C1C(=O)C=C(c2ccccc2)C(C)N1C.N[C@H](C(=O)O)[C@H](OCc1ccccc1)C(=O)O (configuration not stated) |  |  | IC50 [3]: 660 µM; IC50 [4]: 591 µM; IC50 [5]: 0.009 µM
9 | CCOC(=O)/C=C(/c1ccccc1)C(C)N(C)CC(=O)OCC.N[C@H](C(=O)O)[C@H](OCc1ccccc1)C(=O)O (configuration not stated) |  |  | IC50 [3]: 420 µM; IC50 [4]: 386 µM; IC50 [5]: 0.034 µM
10 | CCOC(=O)[C@H]1[C@H](C(=O)O)CN(C)C(C)[C@]1(O)c1ccccc1 (some centres not stated) | > 1000 | >> 1000 uM | 
11 | CC1N(C)C[C@@H](C(=O)O)[C@H](C(=O)O)[C@@]1(O)c1ccccc1 (some centres not stated) | > 1000 | >> 1000 uM | 
12 | COC(=O)/C=C(/c1ccccc1)C(C)N(C)CC(=O)OC.N[C@H](C(=O)O)[C@H](OCc1ccccc1)C(=O)O (configuration not stated) |  |  | IC50 [3]: 1100 µM; IC50 [4]: 1020 µM; IC50 [5]: 0.011 µM
13 | CCOC(=O)CNC(C)C(=O)c1ccccc1.Cl (configuration not stated) | > 1000 | >> 1000 uM | 
14 | CCOC(=O)C1C(=O)C=C(c2ccccc2)C(C)N1C.Cl.O=C(O)C1=CCCN(CCON=C(c2ccccc2)c2ccccc2)C1 |  |  | IC50 [6]: 680 µM; IC50 [7]: 360 µM; IC50 [8]: 0.0037 µM
15 | CCOC(=O)CN(C)C(C)C(=O)c1ccccc1.Cl (configuration not stated) | > 1000 | >> 1000 uM | 
16 | COC(=O)CN(C)C(C)C(=O)c1ccccc1.Cl (configuration not stated) | > 1000 | >> 1000 uM | 
17 | COC(=O)/C=C(/c1ccccc1)C(C)N(C)CC(=O)OC.Cl.O=C(O)C1=CCCN(CCON=C(c2ccccc2)c2ccccc2)C1 |  |  | IC50 [6]: 1100 µM; IC50 [7]: 491 µM; IC50 [8]: 0.044 µM
18 | CCOC(=O)/C=C(/c1ccccc1)C(C)N(C)CC(=O)OCC.Cl.O=C(O)C1=CCCN(CCON=C(c2ccccc2)c2ccccc2)C1 |  |  | IC50 [6]: 270 µM; IC50 [7]: 380 µM; IC50 [8]: 0.18 µM
